Reference: ChEMBL document CHEMBL1122076, “Synthesis of 2-(alkylamino)-5,6- and -6,7-dihydroxy-3,4-dihydroquinazolines and evaluation as potential dopamine agonists” (J Med Chem, 1982)
Calls of active or inactive are those of the source. No cut-off for these calls is given here.

system: Canis familiaris; assay: Evaluated for the percentage vasodilation in the renal artery produced by 3000 nmol administered intra-arterially; NA is No Antagonistic activity; type: functional, organism-based; conditions: Canis lupus familiaris
Outline: (§1)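 Anesthetized dogs fitted with an electromagnetic flow probe on the renal artery; a bent 25-gauge needle was inserted proximally into the artery for dosing. Phenoxybenzamine, 5 mg/kg ia, was infused first. A dopamine dose-response curve (11.75, 47, 188 nmol/dog) was run, then rising doses of test agent up to 3000 nmol were injected intra-arterially, each in 0.2 mL.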

Row | SMILES | Vasodilation
1 | CCCN(CCC)C1=NCc2c(ccc(O)c2O)N1 | inactive
2 | NC1CCc2c(ccc(O)c2O)C1 (stereo not given) | inactive
3 | NC1=NCc2c(ccc(O)c2O)N1 | inactive
4 | CN(C)C1=NCc2c(ccc(O)c2O)N1 | inactive
5 | CN(C)C1=NCc2cc(O)c(O)cc2N1 | inactive
6 | CNC1=NCc2c(ccc(O)c2O)N1 | inactive
7 | CN(C)C1CCc2c(ccc(O)c2O)C1 (stereo not given) | inactive

system: Canis familiaris; assay: Evaluated for the percentage vasodilation in the renal artery produced by 3000 nmol administered intra-arterially.; type: functional, Canis lupus familiaris; conditions: not given; outline: as §1

Row | SMILES | Vasodilation [%]
8 | CNC1=NCc2cc(O)c(O)cc2N1 | 50
9 | CCCN(CCC)C1=NCc2cc(O)c(O)cc2N1 | 50
10 | NC1=NCc2cc(O)c(O)cc2N1 | 50

system: not listed separately; assay: Evaluated for the pKa value.; type: physicochemical; conditions: not given
Outline: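 Hydrochloride salt titrated to determine the pKa of the ammonium ion. Values for related analogues were estimated by extrapolating the pKa values of the corresponding dimethyl ethers.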

Row | SMILES | pKa
11 | COc1cc2c(cc1OC)NC(N)=NC2 | 11.1
12 | NC1CCc2c(ccc(O)c2O)C1 (stereo not given) | 9.84
13 | NCCc1ccc(O)c(O)c1 [DOPAMINE] | 9.84
14 | NC1=NCc2cc(O)c(O)cc2N1 | 12
15 | NC1CCc2cc(O)c(O)cc2C1 (stereo not given) | 9.84
